Assay outcomes from PubChem BioAssay.
NR2E3 ag-1 = agonists of human NR2E3 nuclear receptor | CHO-S Gal4-NCOR/VP16-NR2E3 two-hybrid, luciferase | inhibition of corepressor binding, % at 3.98 µM | hit rate 0.35% among 360,000 | AID 602229;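 active = inhibition above the mean of all tested compounds plus 3 SD, cut at about 70% in these data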;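 note: 0% = DMSO with NR2E3 transfected cells and 100% = cells lacking NR2E3 construct; higher means lower luciferase signal from less NR2E3 corepressor binding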
Target sequence (Q9Y5X4 whole entry, looked up, the tested form may be a part): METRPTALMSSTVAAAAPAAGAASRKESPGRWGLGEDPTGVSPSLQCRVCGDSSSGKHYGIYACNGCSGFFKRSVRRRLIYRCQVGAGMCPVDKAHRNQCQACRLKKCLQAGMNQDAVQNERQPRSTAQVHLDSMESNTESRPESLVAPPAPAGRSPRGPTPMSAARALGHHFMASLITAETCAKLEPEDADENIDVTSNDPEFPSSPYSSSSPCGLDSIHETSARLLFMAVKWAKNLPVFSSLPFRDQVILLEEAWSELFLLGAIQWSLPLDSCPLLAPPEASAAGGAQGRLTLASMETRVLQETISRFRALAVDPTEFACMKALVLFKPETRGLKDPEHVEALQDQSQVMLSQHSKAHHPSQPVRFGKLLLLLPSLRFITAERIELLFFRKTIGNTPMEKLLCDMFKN
NR2E3 ag-2 = NR2E3 (human) agonism | hit rate 0.12% among 320,000 | inhibition of corepressor binding, % at 4.78 µM | Q9Y5X4 | AID 2300 | GST-NR2E3/biotin-RetCOR TR-FRET, 1536-well;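 active = percent inhibition above the cutoff of mean plus 3 SD of all tested compounds, set per screening campaign, cut at about 20% in these data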;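 note: 0% = DMSO wells and 100% = biotin wells as full block of FRET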
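Material: NR2E3–RetCOR corepressor complex / Incubation: Compound–protein incubation for 5 h at 4 °C / Dosing: compound at 4.8 µM, single dose / Detection: time-resolved FRET / Benchmarks: high control biotin, low control 0.6% DMSO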
PG9 binder = binds the HIV-1 gp120 antibody PG9 | TR-FRET gp120-PG9 antibody binding | hit rate 0.43% among 360,000 | inhibition, % at 6.7 µM; in the data active = inhibition above about 8.5%
Neddyl block = cullin neddylation inhibition; TR-FRET cullin neddylation, biochemical; calls only at 25 µM; hit rate 0.58% among 360,000; AID 651699; in the data active = inhibition above about 36%
NR1D1 modulator = modulators of human Rev-erb alpha DNA binding | P20393 | Rev-erbα–FITC-DNA binding, fluorescence polarization, 90 min | activity, % at 10 µM | hit rate 0.79% among 370,000 | AID 1259318;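 active = activity above about 14%, limit read from the data; passing the limit was not always enough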;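 note: 0% = DMSO wells with 35 nM protein and 100% = DMSO wells with 750 nM protein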
NR2E3 ag confirm-1 = NR2E3 (human) agonism, confirmation; cell-free NR2E3 corepressor release, TR-FRET, 5 h; activation (reported as inhibition), % at 3.98 µM; hit rate 39% among 360; shares compounds with NR2E3 ag-2; AID 2379; in the data active = activation above about 20%
PPARg-NCOR2 ag = releases PPARgamma from NCOR2 in NR2E3 counter-screen; TR-FRET PPARg-NCOR2 coregulator interaction, biochemical; AID 504787; inhibition, % at 3.98 µM; hit rate 45% among 360; shares compounds with NR2E3 ag-2; in the data active = inhibition above about 20%;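 note: 0% = DMSO vehicle and 100% = wells without protein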
NR2E3 ag confirm-2 = NR2E3 agonism confirmed in two-hybrid assay. shares compounds with NR2E3 ag-1. CHO-S mammalian two-hybrid NR2E3-NCOR, luciferase luminescence. inhibition, % at 3.98 µM. hit rate 51% among 2,300. AID 624378;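 active = average inhibition above a cutoff equal to the mean inhibition of all tested compounds plus one SD, cut at about 70% in these data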;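 note: 0% = DMSO in NR2E3 cells and 100% = DMSO in cells lacking NR2E3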
GAL4-VP16 luc = counter-screen for NR2E3 agonists: GAL4-VP16 reporter inhibitors. inhibition, % at 3.98 µM. hit rate 29% among 2,300. AID 624379. shares compounds with NR2E3 ag-1. CHO-S GAL4-VP16 luciferase reporter, luminescence;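 active = mean inhibition above a cutoff equal to the average over all tested compounds plus one standard deviation, cut at about 70% in these data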;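 note: luciferase from a UAS reporter driven by GAL4-VP16 transactivation; 0% = DMSO with VP16-transfected cells and 100% = DMSO with cells lacking VP16; higher means less reporter light so more repression of VP16 activity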
PG9 binder conf = PG9 antibody binding, confirmed; inhibition, % at 6.7 µM; shares compounds with PG9 binder; AID 651571; hit rate 90% among 1,500; TR-FRET PG9 antibody binding, biochemical; in the data active = inhibition above about 9%
PGV04 Ab binding = PGV04 control antibody binding, counter-screen | hit rate 95% among 1,500 | TR-FRET PGV04 antibody-gp120 binding, biochemical | AID 651604 | inhibition, % at 6.7 µM | shares compounds with PG9 binder; in the data active = inhibition above about 9.5%
NR1D1 mod conf = Rev-erb alpha (human) modulation, hit confirmation; shares compounds with NR1D1 modulator; hit rate 61% among 3,000; Rev-erb alpha FITC-DNA binding, fluorescence polarization, 90 min; AID 1259319; activation, % at 25 µM;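 active = activation at or above a set limit, or at least 3 SD above the negative control mean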;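 note: 0% = 35 nM protein with DMSO and 100% = 750 nM protein high control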
RORg counter = counter-screen for Rev-erb alpha modulators: RORgamma DNA binding | shares compounds with NR1D1 modulator | purified RORgamma protein-FITC-DNA binding, fluorescence polarization | IC50, µM | AID 1259320 | hit rate 8% among 910;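 active = Compounds whose fitted half-maximal concentration for disrupting protein-DNA binding is below 10 micromolar; the record names Rev-erb in its text, so the target is in doubt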
* = called active by the depositor; i = inactive; · = no result shown. Most compounds without a hit are left out; they make up all but 2% or so of the library.

SMILES	NR2E3 ag-1	NR2E3 ag-2	PG9 binder	Neddyl block	NR1D1 modulator	NR2E3 ag confirm-1	PPARg-NCOR2 ag	NR1D1 mod conf	others
O=c1oc2ccccc2cc1-c1csc(Cc2nc(-c3ccc(Cl)cc3)cs2)n1	-13	2	-1	i	7	·	·	·
Cc1cc2cc3c(cc2nc1SCC(=O)OC(C)C)OCO3	-12	·	1	i	15	·	·	·
CCOc1ncccc1C(=O)Nc1ccc(C(=O)Nc2ccc(OC)cc2)cc1	-21	44*	4	i	21*	34*	33*	14
CN(CC(=O)Nc1cccc(F)c1)C(=O)c1ccc(N2CCCCC2)c([N+](=O)[O-])c1	53	5	-1	i	2	·	·	·	NR2E3 ag confirm-2=54;GAL4-VP16 luc=49
COc1cccc(NC(=S)Nc2cc(C)cc(C)n2)c1	-90	31*	-1	i	31*	30*	39*	8
O=C(CSc1ncnc2c1oc1ccccc12)c1cccs1	-64	31*	29*	i	73*	25*	25*	66*	PG9 binder conf=30*;PGV04 Ab binding=52*;RORg counter=>40
C[C@@H]1CN([C@@H](C)CO)C(=O)CCCn2nncc2CO[C@@H]1CN(C)C(=O)Nc1ccc2c(c1)OCO2	12	·	-1	i	-5	·	·	·
COc1ccc(-n2c(SC/C=C/c3ccccc3)nnc2-c2cccs2)cc1	·	·	·	·	-2	·	·	·
O=S(=O)(SC1=NCCN1)c1ccccc1	8	·	1	i	3	·	·	·
CCc1cc2cc(C(=O)Nc3ccc(F)cc3)sc2s1	-6	30*	46*	i	78*	4	-13	63*	PG9 binder conf=53*;PGV04 Ab binding=60*;RORg counter=>40
Cc1cccc(NC(=O)CSc2ncnc3c2oc2ccccc23)c1	5	60*	66*	i	601*	66*	72*	631*	PG9 binder conf=-39;PGV04 Ab binding=47*;RORg counter=1*
Nc1cc(S(=O)(=O)Nc2ccccc2Cl)ccc1N1CCOCC1	-17	0	1	i	4	·	·	·
CCOc1ccc(-n2c(=O)c3sccc3n(CC(=O)Nc3cccc(OC)c3)c2=O)cc1	2	-3	24*	i	31*	·	·	27*	PG9 binder conf=26*;PGV04 Ab binding=43*
COc1ccc(CC2C(=O)NC(C)C(=O)N(C)C3Cc4ccc(cc4)Oc4cc(ccc4O)CC(C(=O)NC(C)C(=O)NC(C)C(=O)N2C)N(C)C3=O)cc1 (centres undefined)	103*	·	0	i	4	·	·	·	NR2E3 ag confirm-2=99*;GAL4-VP16 luc=96*
COCCCn1c(=O)/c(=C\c2ccccc2OC(F)F)s/c1=C(/C#N)C(N)=O	22	-2	-2	i	2	·	·	·
Cc1ccccc1CNc1ncnc2cc(Cl)ccc12	6	79*	90*	i	239*	82*	82*	189*	PG9 binder conf=90*;PGV04 Ab binding=96*;RORg counter=2.1*
COc1ccccc1NS(=O)(=O)c1ccc(-c2cnc(C3CC3)o2)cc1	38	-2	0	i	3	·	·	·
